Data published in ChEMBL document CHEMBL1131053, “Design, synthesis, and pharmacological evaluation of conformationally constrained analogues of N,N'-diaryl- and N-aryl-N-aralkylguanidines as potent inhibitors of neuronal Na+ channels” (J Med Chem, 1998).

Legend:
Mus musculus [1] = assay: Percent inhibition of convulsions in audiogenic DBA/2 mice at dose 10 mg/kg; assay type: functional
Outline: (§1)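 Audiogenic DBA/2 mice of either sex, 6.5–12 g, 20–23 days old. Drug or vehicle (0.3 M mannitol, 10 mL/kg) given ip 30 min before a 12 kHz, 120 dB pure tone for 45 s or until respiratory arrest. % inhibition = (MRS control − MRS treatment)/MRS control × 100.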

Mus musculus [2] = assay: Percent inhibition of convulsions in audiogenic DBA/2 mice at dose 20 mg/kg; assay type: functional; outline: as §1
Glutamate NMDA receptor = assay: Displacement of [3H]-MK-801 binding to N-methyl-D-aspartate glutamate receptor of rat brain membranes; assay type: cell membranes, Membrane
Outline: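 Rat brain membrane suspension; inhibition of [3H]MK-801 binding at the NMDA receptor ion-channel site. IC50 taken from displacement curves, Ki reported. Means of at least three separate determinations ± SEM.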

[3] = In vitro inhibition of Calcium flux into brain synaptosomes; assay type: functional, subcellular, Rattus norvegicus
Outline: (§2)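 45Ca2+ influx into brain synaptosomes depolarized by elevated K+, adapted from Nachsen and Blaustein. The rapid uptake component is measured, attributed to presynaptic neuronal (likely P-type) Ca2+ channels. Means of at least three determinations ± SEM unless otherwise indicated.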

[4] = target: T1, Sodium channel protein type 2 subunit alpha (Rattus norvegicus, UniProt P04775); assay: (§3) In vitro inhibition of [14C]- guanidinium influx in Chinese hamster ovary (CHO) cells expressing rat brain sodium channel type IIA (CNaIIA-1); assay type: cell-based
T1 sequence (P04775 whole entry): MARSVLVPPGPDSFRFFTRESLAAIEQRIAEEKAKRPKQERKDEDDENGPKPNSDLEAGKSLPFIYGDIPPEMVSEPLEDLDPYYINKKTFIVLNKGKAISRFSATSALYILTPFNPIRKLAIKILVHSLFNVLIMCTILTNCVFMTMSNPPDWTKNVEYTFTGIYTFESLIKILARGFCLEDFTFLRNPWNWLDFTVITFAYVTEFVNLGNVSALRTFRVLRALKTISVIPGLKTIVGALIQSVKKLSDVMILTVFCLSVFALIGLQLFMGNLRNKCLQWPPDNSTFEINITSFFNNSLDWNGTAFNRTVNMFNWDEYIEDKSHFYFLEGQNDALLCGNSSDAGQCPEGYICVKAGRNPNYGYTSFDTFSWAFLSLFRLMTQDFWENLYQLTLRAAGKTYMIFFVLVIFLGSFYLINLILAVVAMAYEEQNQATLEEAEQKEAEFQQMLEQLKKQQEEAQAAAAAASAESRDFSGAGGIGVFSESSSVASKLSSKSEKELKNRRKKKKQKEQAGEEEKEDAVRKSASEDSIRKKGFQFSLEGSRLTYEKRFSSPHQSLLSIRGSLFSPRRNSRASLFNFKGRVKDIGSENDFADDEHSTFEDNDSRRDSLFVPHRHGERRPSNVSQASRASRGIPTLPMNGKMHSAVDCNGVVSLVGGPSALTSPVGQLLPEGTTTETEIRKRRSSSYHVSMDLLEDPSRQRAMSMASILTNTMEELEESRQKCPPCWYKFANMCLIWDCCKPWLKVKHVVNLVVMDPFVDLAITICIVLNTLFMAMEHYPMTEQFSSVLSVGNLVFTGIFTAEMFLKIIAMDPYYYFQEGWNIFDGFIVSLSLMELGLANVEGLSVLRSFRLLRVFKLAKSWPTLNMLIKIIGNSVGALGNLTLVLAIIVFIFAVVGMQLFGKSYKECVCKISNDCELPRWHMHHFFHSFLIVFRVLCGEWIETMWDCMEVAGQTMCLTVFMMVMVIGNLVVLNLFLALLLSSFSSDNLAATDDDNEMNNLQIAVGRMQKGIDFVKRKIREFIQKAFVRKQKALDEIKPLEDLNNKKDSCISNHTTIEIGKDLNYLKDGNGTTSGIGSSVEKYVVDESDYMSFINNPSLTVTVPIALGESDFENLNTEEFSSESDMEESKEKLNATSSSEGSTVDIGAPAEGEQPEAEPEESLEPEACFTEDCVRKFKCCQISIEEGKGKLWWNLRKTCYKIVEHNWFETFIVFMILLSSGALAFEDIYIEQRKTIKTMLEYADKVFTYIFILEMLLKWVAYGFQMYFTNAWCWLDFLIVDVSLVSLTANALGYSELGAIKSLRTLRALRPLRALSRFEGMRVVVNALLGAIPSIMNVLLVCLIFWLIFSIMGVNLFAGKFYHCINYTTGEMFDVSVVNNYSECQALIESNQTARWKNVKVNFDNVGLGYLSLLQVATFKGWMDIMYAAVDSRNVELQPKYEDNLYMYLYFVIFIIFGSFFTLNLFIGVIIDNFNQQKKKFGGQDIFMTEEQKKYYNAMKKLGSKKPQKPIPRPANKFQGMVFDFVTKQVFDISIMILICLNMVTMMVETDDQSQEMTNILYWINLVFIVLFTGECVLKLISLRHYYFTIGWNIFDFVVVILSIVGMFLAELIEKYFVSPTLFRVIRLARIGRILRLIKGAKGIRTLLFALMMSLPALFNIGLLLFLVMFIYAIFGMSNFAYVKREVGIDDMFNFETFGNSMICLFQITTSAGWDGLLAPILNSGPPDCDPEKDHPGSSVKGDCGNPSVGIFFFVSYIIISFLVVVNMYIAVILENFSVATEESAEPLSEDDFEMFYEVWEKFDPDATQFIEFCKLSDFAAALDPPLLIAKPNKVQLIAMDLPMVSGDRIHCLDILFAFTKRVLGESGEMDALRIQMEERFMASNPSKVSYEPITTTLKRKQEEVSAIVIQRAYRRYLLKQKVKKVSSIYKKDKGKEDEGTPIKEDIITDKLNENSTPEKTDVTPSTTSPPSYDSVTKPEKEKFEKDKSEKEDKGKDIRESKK

[5] = In vitro inhibition of Calcium flux into brain synaptosomes (Values are means of at least three separate determinations); assay type: functional, subcellular, Rattus norvegicus; outline: as §2
[6] = target: T1, Sodium channel protein type 2 subunit alpha; assay: as §3; assay type: functional, cell-based
Mus musculus [7] = assay: Percent inhibition of convulsions in audiogenic DBA/2 mice at dose 2 mg/kg; assay type: functional; outline: as §1
Mus musculus [8] = assay: Percent inhibition of convulsions in audiogenic DBA/2 mice at dose 4 mg/kg; assay type: functional; outline: as §1

SMILES | Ki (Glutamate NMDA receptor) [µM] | IC50 [4] [µM] | inhibition in vivo at 20 mg/kg (Mus musculus [2]) [%] | other results
c1ccc(NC2=NCCN2c2ccccc2)cc1 |  | > 25 |  | 
COc1ccc(/N=C(\N)Nc2ccc3c4c(cccc24)CC3)c2ccccc12 | 2.49 |  | 21 | IC50 [5]: 2.7 µM; IC50 [6]: 1.64 µM
CCC(C)c1ccc(NC(=N)Nc2ccc(C(C)CC)cc2)cc1 (configuration not stated) | 4.33 |  | 69 | 
NC1=NCC(c2ccccc2)N1c1ccccc1 (configuration not stated) |  | > 24 |  | 
NC1=Nc2ccccc2CN1c1ccccc1 |  | 9.95 |  | 
N=C(N)N(Cc1ccccc1)c1ccccc1 |  | 53 |  | 
N=C1N(c2ccccc2)CCCN1c1ccccc1 |  | > 25 |  | 
N/C1=N/c2ccc(cc2)OCCCCCOc2ccc(cc2)N1 |  | 2.9 |  | 
CCOc1ccc(NC(=N)Nc2ccc(OCC)cc2)cc1 |  | 3.28 |  | 
CCC(C)c1ccc(N2C(N)=NCC2c2ccc(C(C)C)cc2)cc1 (configuration not stated) | 4.41 | 1.8 | 2 | IC50 [3]: 3.5 µM
N=C(Nc1ccccc1)Nc1ccccc1 |  |  |  | IC50 [6]: > 14 µM
Nc1nnc(-c2cccc(Cl)c2Cl)c(N)n1 [LAMOTRIGINE] |  |  |  | inhibition in vivo at 10 mg/kg (Mus musculus [1]): 71%
CN(c1nc2ccccc2s1)C1CCN(C[C@H](O)COc2ccc(F)c(F)c2)CC1 [LUBELUZOLE] |  | 0.26 | 66 | 

The next lines start with results.

Ki (Glutamate NMDA receptor) [µM] | IC50 [4] [µM] | SMILES | inhibition in vivo at 20 mg/kg (Mus musculus [2]) [%] | other results
3.69 | 0.62 | CCC(C)c1ccc(N(Cc2ccc(C(C)(C)C)cc2)C(=N)N)cc1 (configuration not stated) | 81 | inhibition in vivo at 10 mg/kg (Mus musculus [1]): 44%; IC50 [3]: 2.4 µM
13.5 |  | CCC(C)c1ccc(N2CCN(c3ccc(C(C)CC)cc3)C2=N)cc1 (configuration not stated) | 58 | IC50 [6]: 0.06 µM
35.1 |  | CCC(C)c1ccc(N2CCCN(c3ccc(C(C)CC)cc3)C2=N)cc1 (configuration not stated) |  | inhibition in vivo at 10 mg/kg (Mus musculus [1]): 84%; inhibition in vivo at 2 mg/kg (Mus musculus [7]): 41%; inhibition in vivo at 4 mg/kg (Mus musculus [8]): 75%; IC50 [5]: 0.39 µM; IC50 [6]: 0.06 µM
3.84 |  | CC(C)c1ccc2c(c1)CCC(c1ccc(C(C)(C)C)cc1)N2C(=N)N (configuration not stated) | 80 | inhibition in vivo at 10 mg/kg (Mus musculus [1]): 22%; IC50 [5]: 0.9 µM; IC50 [6]: 0.46 µM
3.34 |  | CCC(C)c1ccc(N(C)C(=N)N(C)c2ccc(C(C)CC)cc2)cc1 (configuration not stated) | 43 | IC50 [5]: 2.5 µM; IC50 [6]: 1 µM
 | 38 | N=C(N)N1Cc2ccccc2CCc2ccccc21 |  | 
 | 17.5 | N=C(N)N1c2ccccc2CCC1c1ccccc1 (configuration not stated) |  | 
 | 14.7 | N=C1N(c2ccccc2)CCN1c1ccccc1 |  | 
